Laboratory results: paper PMC2774150 (Apmis, 2008)
“Also recorded” adds a separate entry of the source. Where two headings read alike, the source gives them in different places.

Columns and labels:
[1] = cited from earlier work
[2] = system: histone acetylation in peripheral blood lymphocytes; details: clinical study; cited from earlier work
[3] = system: acetylated H4 in A2780 ovarian cancer cells; assay: H4 acetylation by immunohistochemistry in paraffin-embedded A2780 cell blocks; assay type: cell-based, human; details: 1 μM for 1 h
[4] = system: H4 acetylation in peripheral canine blood; details: 10 min after i.v. infusion given over 45 min, total dose 50 mg/kg; cited from earlier work
[5] = system: H4 acetylation in HCT-116 colon cancer model; assay: Experiment 1: H4 acetylation in vivo, HCT-116 xenograft; parameters: species or system NMRI nude mice; details: 100 mg/kg single i.v., 1 h
In short: (§1)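 Female NMRI nude mice, 6–8 weeks old, received about 10^7 cells with matrigel s.c. into the flank under Hypnorm/Dormicum. They were given 100 mg/kg test compound i.v. or vehicle (L-arginine 200 mg/kg in isotonic sterile saline) and killed after 1 h. Formalin-fixed, paraffin-embedded tumors were immunostained for acetylated H4 (mouse monoclonal T25, acetyl-Lys8/Lys12, 1:13,000; TEG pH 9 retrieval; EnVision+/DAB) and scored 0–3.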

[6] = system: H4 acetylation in A2780 xenograft tumor; assay: Experiment 4: H4 acetylation score in A2780 tumor; assay type: in vivo, NMRI nude mice
In short: (§2)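 Groups of 3–4 NMRI nude mice with s.c. A2780 xenografts (500–1000 mg) received a single 200 mg/kg test compound dose i.v. or vehicle (L-arginine 400 mg/kg in isotonic sterile saline). Mice were killed at 15 min, 30 min, 1, 2 or 3 h. Tumor and spleen were halved, and one part was immunostained with T25 anti-acetyl-H4. Scores were 0–3 per mouse, averaged per time point.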

[7] = system: H4 acetylation in PC-3 prostate cancer model; assay: Experiment 1: H4 acetylation in vivo, PC-3 xenograft; parameters: species or system NMRI nude mice; details: 100 mg/kg single i.v., 1 h
In short: as §1

[8] = system: H4 acetylation in spleen; assay: Experiment 4: H4 acetylation score in spleen; assay type: in vivo, NMRI nude mice; details: 200 mg/kg i.v.
In short: as §2

[9] = system: p21 expression in A2780 xenograft; assay: Experiment 3: p21 expression in A2780 biopsies and tumors; assay type: in vivo, NMRI nude mice
In short: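 In A2780 xenografts (small 300–400 mg or large 1500–1800 mg), mice received 100 mg/kg test compound i.v. Pretreatment (large tumors) and post-dose needle biopsies were taken between 1 and 6 h; whole tumors were taken at 3, 6 or 24 h. Paraffin sections were immunostained for p21 (monoclonal EA10, 1:80; TEG pH 9 retrieval; EnVision+/DAB) and nuclear versus cytoplasmic staining was recorded.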

[10] = system: H4 acetylation in A2780 ovarian cancer model; assay: Experiment 1: H4 acetylation in vivo, A2780 xenograft; parameters: species or system NMRI nude mice; details: 100 mg/kg single i.v., 1 h
In short: as §1

[11] = Experiment 4: belinostat in plasma, tumor and spleen by LC-MS/MS; assay type: in vivo, NMRI nude mice
In short: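 A2780 xenograft mice received 200 mg/kg i.v. once; lithium-heparin plasma, tumor and spleen were collected at 15 min–3 h. Plasma was protein-precipitated with a 13C-labelled internal standard, dried and redissolved in 10% HCOOH/ACN. Tissues were homogenized in water/ACN/methanol containing internal standard (1 μg/ml). Analysis used LC-MS/MS on UPLC C18 (0.05% HCOOH/ACN, 5 min gradient, 0.5 ml/min), reporting ng/ml plasma and ng/g tissue.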

[12] = system: H4 acetylation in peripheral blood from A2780 xenografts; details: 3 h after treatment, 40 mg/kg i.p.; cited from earlier work
[13] = system: H4 acetylation in histones extracted from A2780 cells; details: cited from earlier work
[14] = system: H4 acetylation in A2780 biopsies and tumors; assay: Experiment 3: time dependence of H4 acetylation in A2780 biopsies and tumors; assay type: in vivo, NMRI nude mice; details: for H4 acetylation, 1 h biopsy / H4 acetylation, 2 h biopsy / H4 acetylation, 3 h biopsy / H4 acetylation, 3 h tumor / H4 acetylation, 6 h biopsy / H4 acetylation, 6 h tumor: individual mice
In short: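 Sixteen NMRI nude mice with small (300–400 mg) or large (1500–1800 mg) A2780 s.c. tumors received 100 mg/kg test compound i.v. at time zero. A pretreatment biopsy (large tumors only) and one post-dose 18G needle biopsy (1–6 h) were taken under isoflurane. Whole tumors were excised at 3, 6 or 24 h. Paraffin sections were stained with T25 anti-acetyl-H4 (1:13,000) and scored 0–3.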

[15] = system: H4 acetylation in A548 lung cancer model; assay: Experiment 1: H4 acetylation in vivo, A549 xenograft; parameters: species or system NMRI nude mice; details: 100 mg/kg single i.v., 1 h
In short: as §1

[16] = system: H4 acetylation in MCF-7 model; assay: Experiment 1: H4 acetylation in vivo, MCF-7 xenograft; parameters: species or system NMRI nude mice; details: 100 mg/kg single i.v., 1 h
In short: as §1

[17] = system: acetylated H4 in A2780 xenograft; assay: Experiment 2: H4 acetylation in A2780 biopsies and representative tumors; assay type: in vivo, NMRI nude mice; details: 100 mg/kg i.v., 1 h, A2780, Fig. 4A
In short: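 Mice bearing HCT-116, A2780, PC-3 or MCF-7 tumors (500–1000 mg) received 100 mg/kg test compound i.v. or vehicle and were killed after 1 h. Biopsies were taken with an 18G needle, aspirating while rotating. Biopsies and the remaining tumor were formalin-fixed, paraffin-embedded and stained with anti-acetyl-H4 T25 (1:13,000). Staining was scored negative, weak, moderate or strong (0–3).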

[18] = 200 mg/kg i.v., individual mice
[19] = 200 mg/kg i.v., individual mice, listed as Belinostat
[20] = single treatment 200 mg/kg i.v.
[21] = individual mice, listed as Belinostat
[22] = 100 mg/kg i.v., large tumors (1500–1800 mg)
[23] = 100 mg/kg i.v., small tumors (300–400 mg)

## O=C(CCCCCCC(=O)Nc1ccccc1)NO [vorinostat, suberoylanilide hydroxamic acid]
[1]; dose proportional increases in Cmax and AUC
  pharmacokinetics (linearity): linear
[2]
  half-life of acetylated histones at higher doses: increased

## O=C(/C=C/c1cccc(S(=O)(=O)Nc2ccccc2)c1)NO [belinostat]
[3]
  H4 acetylation: strong (strong (score=3))
[4]
  H4 acetylation in peripheral canine blood: increased
[5]
  H4 acetylation: caused H4 acetylation
[6]; [18]
  H4 acetylation (score), tumor, 15 min: weak-to-moderate
  H4 acetylation (score), tumor, 1 h: strong (strong (score=3))
  H4 acetylation (score), tumor, 3 h: weak and moderate
[6]; [19]
  H4 acetylation (score), tumor, 15 min: Moderate (2); also recorded: No (0); also recorded: Weak (1)
  H4 acetylation (score), tumor, 30 min: Moderate (2); also recorded: Strong (3); also recorded: Weak (1)
  H4 acetylation (score), tumor, 1 h: Strong (3)
  H4 acetylation (score), tumor, 2 h: Moderate (2); also recorded: Strong (3)
  H4 acetylation (score), tumor, 3 h: Moderate (2); also recorded: Weak (1)
[6]; 200 mg/kg i.v., score 0-3
  H4 acetylation score, tumor, mean, 15 min: 1.25
  H4 acetylation score, tumor, mean, 30 min: 2
  H4 acetylation score, tumor, mean, 1 h: 3
  H4 acetylation score, tumor, mean, 2 h: 2.33
  H4 acetylation score, tumor, mean, 3 h: 1.67
[6]; [20]
  time at which increased acetylated H4 was detected in tumor tissue: 15 min
  time of maximal H4 acetylation level: 1 h
[7]
  H4 acetylation: Weak
[8]; individual mice
  H4 acetylation (score), spleen, 2 h: Moderate (2)
[8]; [21]
  H4 acetylation (score), spleen, 15 min: Moderate (2); also recorded: Weak (1)
  H4 acetylation (score), spleen, 30 min: Strong (3); also recorded: Moderate (2)
  H4 acetylation (score), spleen, 1 h: Strong (3); also recorded: Moderate (2)
  H4 acetylation (score), spleen, 3 h: Weak (1); also recorded: No (0)
[8]; score 0-3
  H4 acetylation score, spleen, mean, 15 min: 1.5
  H4 acetylation score, spleen, mean, 30 min: 2.5
  H4 acetylation score, spleen, mean, 1 h: 2.75
  H4 acetylation score, spleen, mean, 2 h: 2
  H4 acetylation score, spleen, mean, 3 h: 0.67
[9]; 100 mg/kg i.v., 2 h, one of four biopsies
  biopsies with moderate cytoplasmic p21 expression: 25%
[9]; 100 mg/kg i.v., 3 h, 10 tumors
  tumors with strong cytoplasmic p21 expression: 10%
  tumors with weak cytoplasmic p21 expression: 50%
[9]; 100 mg/kg i.v., 6 h
  cytoplasmic p21 expression, all biopsies removed after 6 h: moderate-to-strong
[9]; 100 mg/kg i.v., 6 h, four tumors
  tumors with strong cytoplasmic p21 expression: 25%
[9]; 100 mg/kg i.v., 24 h
  cytoplasmic p21 expression after 24 h: disappeared
[9]; after belinostat treatment
  time of p21 induction in the cytoplasm: about 3 h
[10]
  H4 acetylation signal: strongest signal
[11]; 200 mg/kg i.v. single dose
  distribution to tumor and spleen tissue: similar
[11]; 200 mg/kg i.v., 1 h after treatment, Fig. 8
  belinostat plasma concentration at maximal acetylation: above 10^3 ng/ml
[12]
  H4 acetylation in peripheral blood from A2780 xenografts: returned to base line levels
[13]; 30 min after treatment with 1 μM
  H4 acetylation in histones extracted from A2780 cells: increased
[13]; 3 h after treatment, 1 μM
  H4 acetylation in histones extracted from A2780 cells: returned to base line levels
[14]; 100 mg/kg i.v.
  H4 acetylation after 6 and 24 h: weak or no
  H4 acetylation, general findings at 3 h: weak or moderate
[14]; 100 mg/kg i.v., 1 h after treatment
  H4 acetylation in biopsy, same mouse (Fig. 4B): strong (strong (score=3))
[14]; 100 mg/kg i.v., 3 h after treatment
  removed tumors with strong H4 acetylation: 1/10
[14]; 100 mg/kg i.v., Experiment 3, not extended at 200 mg/kg
  acetylation period: 1 to 2 h
[14]; 100 mg/kg i.v., after 3 h
  H4 acetylation in tumor, same mouse (Fig. 4B): weak (weak (score=1))
[14]; [22]
  H4 acetylation, 1 h biopsy: Strong
  H4 acetylation, 2 h biopsy: Strong
  H4 acetylation, 3 h biopsy: Strong
  H4 acetylation, 3 h tumor: Moderate and Weak
  H4 acetylation, 6 h biopsy: Weak
  H4 acetylation, 6 h tumor: Weak
[14]; 100 mg/kg i.v., n=4
  H4 acetylation, all biopsies collected 2 h after treatment: strong (strong (score=3))
[14]; 100 mg/kg i.v., n=5
  H4 acetylation, all biopsies collected 1 h after treatment: strong (strong (score=3))
[14]; [23]
  H4 acetylation, 1 h biopsy: Strong
  H4 acetylation, 2 h biopsy: Strong
  H4 acetylation, 3 h biopsy: Moderate; also recorded: Strong
  H4 acetylation, 3 h tumor: Weak and Moderate and Strong
  H4 acetylation, 6 h biopsy: Weak
  H4 acetylation, 6 h tumor: Weak
[14]; after treatment, A2780 xenograft
  time at which H4 acetylation reached base line level: 3 h
[15]
  H4 acetylation: caused H4 acetylation
[16]
  H4 acetylation: Weak
[17]
  H4 acetylation in both biopsies and tumors: strong (III) or moderate (IV)

## Nc1ccccc1NC(=O)c1ccc(CNC(=O)OCc2cccnc2)cc1 [MS-275]
[1]
  pharmacokinetics (linearity): linear, dose-independent
